Reference: ChEMBL document CHEMBL3351994, “Synthesis and biological evaluation of novel millepachine derivatives as a new class of tubulin polymerization inhibitors” (J Med Chem, 2014)
Converted amounts (≈) assume the structure as drawn.

Experiments:
[1] = Antiproliferative activity against cisplatin resistant human […] cells assessed as inhibition of cell proliferation after 48 hrs by MTT assay; format: functional, cell-based; conditions: A2780cisR
In short: (§1)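 Cells grown at 37 °C in humidified 5% CO2. K562, C26 and HCT lines in RPMI-1640; other lines in DMEM; both media with 10% FBS, penicillin and streptomycin. 1000 cells/well seeded, incubated overnight, then compound at various doses for 48 h. MTT added for 4 h, formazan dissolved in DMSO, absorbance read at 590 nm. IC50 from dose–response curves, mean ± SEM of at least three independent experiments.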

HepG2 [2] = assay: Induction of apoptosis in human HepG2 cells assessed as viable cells at 50 nM after 48 hrs by annexin-V-FITC and propidium iodide staining based flow cytometry (reference value: 93.2%); format: functional; conditions: HepG2, 48 h, read-out: Activity
U-251 = assay: Antiproliferative activity against human U251 cells assessed as inhibition of cell proliferation after 48 hrs by MTT assay; format: functional, cell-based; conditions: U-251, 48 h; in short: as §1
[3] = Solubility in PBS solution by nephelometry; format: physicochemical
In short: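 Maximum soluble concentration in PBS, determined by nephelometry.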

HepG2 [4] = assay: Induction of cell cycle arrest in human HepG2 cells assessed as accumulation at G2/M phase phase at 200 nM after 24 hrs by propidium iodide staining based flow cytometry (reference value: 11.2%); format: functional
HepG2 [5] = assay: Induction of apoptosis in human HepG2 cells assessed as necrotic cells at 50 nM after 48 hrs by annexin-V-FITC and propidium iodide staining based flow cytometry (reference value: 2.16%); format: functional
HepG2 [6] = assay: Induction of apoptosis in human HepG2 cells assessed as viable cells at 100 nM after 48 hrs by annexin-V-FITC and propidium iodide staining based flow cytometry (reference value: 93.2%); format: functional; conditions: HepG2, 48 h, read-out: Activity
[7] = Volume of distribution at steady state in rat at 2.25 mg/kg, iv; format: ADME, organism-based; design: dose 2.25 mg/kg, route intravenous; conditions: in vivo, read-out: Vdss
HepG2 [8] = assay: Induction of apoptosis in human HepG2 cells assessed as early apoptotic cells at 200 nM after 24 hrs by annexin-V-FITC and propidium iodide staining based flow cytometry (reference value: 3.63%); format: functional
In short: (§2)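 HepG2 cells treated with 50, 100 or 200 nM compound or DMSO vehicle for 24 or 48 h at 37 °C. Labeled with annexin-V-FITC and PI and analyzed by flow cytometry. Cells classified as early apoptotic (annexin-V+/PI−), late apoptotic (annexin-V+/PI+) or necrotic (annexin-V−/PI+).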

HepG2 [9] = assay: Induction of apoptosis in human HepG2 cells assessed as necrotic cells at 100 nM after 24 hrs by annexin-V-FITC and propidium iodide staining based flow cytometry (reference value: 2.16%); format: functional; in short: as §2
HepG2 [10] = assay: Induction of apoptosis in human HepG2 cells assessed as late apoptotic cells at 100 nM after 24 hrs by annexin-V-FITC and propidium iodide staining based flow cytometry (reference value: 1.03%); format: functional; in short: as §2
[11] = Antiproliferative activity against taxol resistant human […] cells assessed as inhibition of cell proliferation after 48 hrs by MTT assay; format: functional, cell-based; conditions: A2780, 48 h; in short: as §1
[12] = Antiproliferative activity against human HCT15 cells assessed as inhibition of cell proliferation after 48 hrs by MTT assay; format: functional, cell-based; conditions: HCT-15, 48 h; in short: as §1
HepG2 [13] = assay: Induction of apoptosis in human HepG2 cells assessed as late apoptotic cells at 100 nM after 48 hrs by annexin-V-FITC and propidium iodide staining based flow cytometry (reference value: 1.03%); format: functional; in short: as §2
HepG2 [14] = assay: Induction of cell cycle arrest in human HepG2 cells assessed as accumulation at G2/M phase phase at 100 nM after 24 hrs by propidium iodide staining based flow cytometry (reference value: 11.2%); format: functional
Rattus norvegicus = assay: Volume of distribution at steady state in rat at 9 mg/kg, po; format: ADME, organism-based; design: dose 9 mg/kg, route oral; conditions: in vivo
[15] = Antiproliferative activity against taxol resistant human HCT8 cells assessed as inhibition of cell proliferation after 48 hrs by MTT assay; format: functional, cell-based; conditions: HCT-8, 48 h; in short: as §1
[16] = Antiproliferative activity against human DLD1 cells assessed as inhibition of cell proliferation after 48 hrs by MTT assay; format: functional, cell-based; conditions: DLD-1, 48 h; in short: as §1
MCF7 = assay: Resistance index, ratio of IC50 for adriamycin resistant human MCF7 cells to IC50 for parental human MCF7 cells; format: functional
A2780cisR = assay: Resistance index, ratio of IC50 for cisplatin resistant human […] cells to IC50 for parental human […] cells; format: functional
HepG2 [17] = assay: Induction of apoptosis in human HepG2 cells assessed as early apoptotic cells at 200 nM after 48 hrs by annexin-V-FITC and propidium iodide staining based flow cytometry (reference value: 3.63%); format: functional; in short: as §2
HepG2 [18] = assay: Induction of apoptosis in human HepG2 cells assessed as necrotic cells at 200 nM after 24 hrs by annexin-V-FITC and propidium iodide staining based flow cytometry (reference value: 2.16%); format: functional; in short: as §2
HCT-8 = assay: Resistance index, ratio of IC50 for taxol resistant human HCT8 cells to IC50 for parental human HCT8 cells; format: functional
HepG2 [19] = assay: Induction of apoptosis in human HepG2 cells assessed as viable cells at 200 nM after 48 hrs by annexin-V-FITC and propidium iodide staining based flow cytometry (reference value: 93.2%); format: functional; conditions: HepG2, 48 h, read-out: Activity
HepG2 [20] = assay: Induction of apoptosis in human HepG2 cells assessed as early apoptotic cells at 50 nM after 24 hrs by annexin-V-FITC and propidium iodide staining based flow cytometry (reference value: 3.63%); format: functional; in short: as §2
HepG2 [21] = assay: Induction of apoptosis in human HepG2 cells assessed as necrotic cells at 50 nM after 24 hrs by annexin-V-FITC and propidium iodide staining based flow cytometry (reference value: 2.16%); format: functional
HepG2 [22] = assay: Induction of cell cycle arrest in human HepG2 cells assessed as accumulation at G0/G1 phase at 100 nM after 24 hrs by propidium iodide staining based flow cytometry (reference value: 58.2%); format: functional
[23] = Antiproliferative activity against human HCT116 cells assessed as inhibition of cell proliferation after 48 hrs by MTT assay; format: functional, cell-based; conditions: HCT-116, 48 h
[24] = Antiproliferative activity against mouse C26 cells assessed as inhibition of cell proliferation after 48 hrs by MTT assay; format: functional, cell-based; conditions: C26, 48 h; in short: as §1
HepG2 [25] = assay: Induction of apoptosis in human HepG2 cells assessed as late apoptotic cells at 50 nM after 24 hrs by annexin-V-FITC and propidium iodide staining based flow cytometry (reference value: 1.03%); format: functional; in short: as §2
HepG2 [26] = assay: Induction of apoptosis in human HepG2 cells assessed as late apoptotic cells at 50 nM after 48 hrs by annexin-V-FITC and propidium iodide staining based flow cytometry (reference value: 1.03%); format: functional; in short: as §2
NCI-H358 = assay: Antiproliferative activity against human NCI-H358 cells assessed as inhibition of cell proliferation after 48 hrs by MTT assay; format: functional, cell-based; conditions: NCI-H358, 48 h; in short: as §1
[27] = Cmax in rat at 9 mg/kg, po; format: ADME, organism-based; design: dose 9 mg/kg, route oral; conditions: in vivo
In short: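 Rat pharmacokinetics; oral and intravenous dosing, with group sizes of 5, 5 and 4 rats. Parameters derived: systemic clearance, volume of distribution, area under the plasma concentration–time curve, maximum plasma concentration and percent oral bioavailability.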

COc1ccc(/C=C/C(=O)c2ccc(OC)c3c2OC(C)(C)C=C3)cc1N
IC50 [1]: 14 nM | viability at 0.05 µM (HepG2 [2]): 66.1% | IC50 (U-251): 24 nM | solubility kinetic [3]: 8 µg/mL (≈ 21.9 µM) | Activity (HepG2 [4]): 43.3% | Activity (HepG2 [5]): 2.76% | viability at 0.1 µM (HepG2 [6]): 48.8% | Vd [7]: 21 L/kg | Activity (HepG2 [8]): 11.45% | Activity (HepG2 [9]): 3.83% | Activity (HepG2 [10]): 12.43% | IC50 [11]: 84 nM | IC50 [12]: 19 nM | Activity (HepG2 [13]): 29.45% | Activity (HepG2 [14]): 37.4% | Vdss (Rattus norvegicus): 25 L/kg | IC50 [15]: 152 nM | IC50 [16]: 18 nM | Ratio IC50 (MCF7): 1.6 | Ratio IC50 (A2780cisR): 0.7 | Activity (HepG2 [17]): 20.14% | Activity (HepG2 [18]): 1.95% | Ratio IC50 (HCT-8): 9.5 | viability at 0.2 µM (HepG2 [19]): 41.7% | Activity (HepG2 [20]): 2.21% | Activity (HepG2 [21]): 4.71% | Activity (HepG2 [22]): 34.8% | IC50 [23]: 21 nM | IC50 [24]: 26 nM | Activity (HepG2 [25]): 4.28% | Activity (HepG2 [26]): 17.69% | IC50 (NCI-H358): 12 nM | Cmax [27]: 519 ng/mL
